{"source": "ChEMBL document CHEMBL4831560", "about": "“Design, Synthesis, and Biological Evaluation of APN and AKT Dual-Target Inhibitors” (ACS Med Chem Lett, 2021)", "key": {"Aminopeptidase N": {"target": "T1, Aminopeptidase N (Sus scrofa, UniProt P15145)", "T1 sequence (P15145 whole entry)": "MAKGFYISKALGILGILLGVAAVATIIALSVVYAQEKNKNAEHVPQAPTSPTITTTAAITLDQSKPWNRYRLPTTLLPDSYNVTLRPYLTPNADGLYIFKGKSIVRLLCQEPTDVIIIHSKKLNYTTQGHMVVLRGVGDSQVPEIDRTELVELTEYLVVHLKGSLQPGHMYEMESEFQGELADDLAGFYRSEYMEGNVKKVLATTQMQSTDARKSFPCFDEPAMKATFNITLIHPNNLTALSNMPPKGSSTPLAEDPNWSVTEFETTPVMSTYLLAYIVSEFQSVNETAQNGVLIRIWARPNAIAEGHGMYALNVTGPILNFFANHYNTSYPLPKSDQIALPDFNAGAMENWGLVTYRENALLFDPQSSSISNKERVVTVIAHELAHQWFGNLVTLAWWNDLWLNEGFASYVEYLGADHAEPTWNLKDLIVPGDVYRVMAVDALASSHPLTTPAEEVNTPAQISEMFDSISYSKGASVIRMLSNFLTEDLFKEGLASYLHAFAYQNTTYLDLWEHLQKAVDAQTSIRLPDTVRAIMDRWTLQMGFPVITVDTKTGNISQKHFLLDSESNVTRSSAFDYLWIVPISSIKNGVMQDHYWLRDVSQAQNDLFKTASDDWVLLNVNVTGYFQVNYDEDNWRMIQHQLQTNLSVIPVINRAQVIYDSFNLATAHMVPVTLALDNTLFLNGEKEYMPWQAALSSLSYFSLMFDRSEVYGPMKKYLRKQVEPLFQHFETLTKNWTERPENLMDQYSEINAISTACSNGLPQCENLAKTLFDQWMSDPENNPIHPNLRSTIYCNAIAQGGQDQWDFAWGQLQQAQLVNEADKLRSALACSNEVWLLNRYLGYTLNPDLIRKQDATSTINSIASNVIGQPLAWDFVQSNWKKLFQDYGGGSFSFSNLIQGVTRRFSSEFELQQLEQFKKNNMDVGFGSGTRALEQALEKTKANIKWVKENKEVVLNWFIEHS", "assay": "Inhibition of APN in pig kidney microsomes assessed as reduction in p-nitroanilide release using L-leu-p-nitroanilide as substrate incubated for 30 mins by UV absorption based analysis"}, "[1]": {"target": "T2, RAC-alpha serine/threonine-protein kinase (Homo sapiens, UniProt P31749)", "T2 sequence (P31749 whole entry)": "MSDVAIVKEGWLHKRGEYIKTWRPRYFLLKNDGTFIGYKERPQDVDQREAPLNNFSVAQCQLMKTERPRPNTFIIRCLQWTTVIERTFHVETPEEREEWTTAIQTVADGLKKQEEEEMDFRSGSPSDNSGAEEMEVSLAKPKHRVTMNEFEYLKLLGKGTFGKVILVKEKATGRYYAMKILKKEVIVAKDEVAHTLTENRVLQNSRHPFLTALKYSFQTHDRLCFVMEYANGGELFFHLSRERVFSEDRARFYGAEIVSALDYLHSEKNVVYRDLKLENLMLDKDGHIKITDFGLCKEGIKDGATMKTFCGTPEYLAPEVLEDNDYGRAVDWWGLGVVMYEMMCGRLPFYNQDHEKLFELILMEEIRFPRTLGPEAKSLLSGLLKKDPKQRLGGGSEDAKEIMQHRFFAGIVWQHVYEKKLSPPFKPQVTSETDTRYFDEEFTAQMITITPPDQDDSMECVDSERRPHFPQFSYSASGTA", "settings": "dose 200.0 nM, time 40.0 min"}, "NCI-H1975": {"system": "NCI-H1975", "assay": "Antiproliferative activity against human NCI-H1975 cells assessed as reduction in cell viability incubated for 72 hrs by MTT assay", "type": "functional, cell-based", "settings": "NCI-H1975, 72 h"}, "AGS": {"system": "AGS", "assay": "Antiproliferative activity against human AGS cells assessed as reduction in cell viability incubated for 72 hrs by MTT assay", "type": "functional, cell-based"}, "MCF7": {"system": "MCF7", "assay": "Antiproliferative activity against human MCF7 cells assessed as reduction in cell viability incubated for 72 hrs by MTT assay", "type": "functional, cell-based", "settings": "MCF7, 72 h"}, "HUVEC": {"system": "HUVEC", "assay": "Anti-angiogenic activity against HUVEC cells assessed as inhibition of tubular structure formation at 10 uM […] by Matrigel based phase contrast microscopic analysis", "type": "functional, cell-based", "settings": "Homo sapiens"}, "[2]": {"target": "T2, RAC-alpha serine/threonine-protein kinase", "assay": "Inhibition of AKT1 (unknown origin) incubated for 40 mins in presence of ATP by Kinase-Glo reagent based luminescence analysis"}, "[3]": {"target": "T3, Aminopeptidase N (Sus scrofa) (UniProt P15145)", "T3 sequence (whole entry)": "T1 sequence (P15145 whole entry)", "assay": "Potency index, ratio of bestatin IC50 to test compound IC50 for inhibition of APN in pig kidney microsomes assessed as reduction in p-nitroanilide release using L-leu-p-nitroanilide as substrate incubated for 30 mins by UV absorption based analysis"}, "[4]": {"target": "T4, Serine/threonine-protein kinase AKT (Homo sapiens) (UniProt P31751+Q9Y243+P31749)", "T4 sequence (P31749 whole entry, looked up)": "as the sequence (P31749 whole entry) above", "T4 sequence (P31751 whole entry, looked up)": "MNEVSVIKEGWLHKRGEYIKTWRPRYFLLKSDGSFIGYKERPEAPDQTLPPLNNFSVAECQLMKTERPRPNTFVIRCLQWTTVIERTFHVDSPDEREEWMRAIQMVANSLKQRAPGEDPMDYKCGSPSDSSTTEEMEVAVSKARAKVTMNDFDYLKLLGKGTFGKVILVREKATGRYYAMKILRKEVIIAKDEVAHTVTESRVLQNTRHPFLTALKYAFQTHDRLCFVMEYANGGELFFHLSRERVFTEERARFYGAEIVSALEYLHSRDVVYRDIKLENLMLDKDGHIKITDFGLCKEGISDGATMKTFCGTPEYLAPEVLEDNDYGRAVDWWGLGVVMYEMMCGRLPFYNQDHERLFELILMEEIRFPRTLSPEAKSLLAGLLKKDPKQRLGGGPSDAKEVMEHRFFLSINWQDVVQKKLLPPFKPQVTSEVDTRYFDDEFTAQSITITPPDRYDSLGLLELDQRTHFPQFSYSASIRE", "T4 sequence (Q9Y243 whole entry, looked up)": "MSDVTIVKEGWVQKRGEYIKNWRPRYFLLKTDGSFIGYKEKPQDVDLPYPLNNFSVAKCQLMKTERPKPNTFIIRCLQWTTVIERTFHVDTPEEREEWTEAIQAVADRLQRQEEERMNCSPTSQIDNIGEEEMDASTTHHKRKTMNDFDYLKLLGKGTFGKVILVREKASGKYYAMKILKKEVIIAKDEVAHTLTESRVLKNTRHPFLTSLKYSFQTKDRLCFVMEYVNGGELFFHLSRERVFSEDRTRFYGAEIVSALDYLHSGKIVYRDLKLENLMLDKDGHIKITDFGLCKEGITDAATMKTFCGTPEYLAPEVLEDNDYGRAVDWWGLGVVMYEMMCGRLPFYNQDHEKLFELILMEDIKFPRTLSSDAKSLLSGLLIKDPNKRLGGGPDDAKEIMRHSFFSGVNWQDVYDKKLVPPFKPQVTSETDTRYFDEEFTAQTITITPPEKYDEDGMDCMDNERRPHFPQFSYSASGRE", "assay": "Inhibition of AKT in human AGS cells assessed as inhibition of GSK3beta phosphorylation incubated for up to 6 hrs by immunoblot analysis", "type": "cell-based", "settings": "dose 2-10 µM, time hrs <=6", "summary_of_the_method": "(§1)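 Western blot in AGS cells treated with DMSO or compound at 2 or 10 μM for 2 or 6 h. Phospho-GSK3β was probed with β-actin as loading control and blots were quantified. Three independent experiments were run, with Student's two-tailed t test against control.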"}, "[5]": {"target": "T4, Serine/threonine-protein kinase AKT (Homo sapiens)", "assay": "Inhibition of AKT in human AGS cells assessed as inhibition of GSK3beta phosphorylation up to 10 uM by immunoblot analysis", "type": "cell-based", "settings": "dose microM <=10, time 2-6 hrs, TDE = time-dependent effect", "summary_of_the_method": "as §1"}}, "note": "pIC50: −log10 of the molar value. Active and inactive are the calls of the source. No cut-off for these calls is given here.", "data": [{"smiles": "CC(C)C[C@@H](NC(=O)NC1CCN(c2ncnc3[nH]ccc23)CC1)C(=O)NO", "values": [{"measurement": "pIC50", "setting": "Aminopeptidase N", "value": 6.15}, {"measurement": "inhibition", "setting": "[1]", "value": 4, "unit": "%"}]}, {"smiles": "CC(C)C[C@@H](NC(=O)N1CCN(c2ncnc3[nH]ccc23)CC1)C(=O)NO", "values": [{"measurement": "pIC50", "setting": "Aminopeptidase N", "value": 6.68}, {"measurement": "inhibition", "setting": "[1]", "value": 29, "unit": "%"}]}, {"smiles": "O=C(N[C@@H](C(=O)NO)c1ccccc1)C1CCN(c2ncnc3[nH]ccc23)CC1", "values": [{"measurement": "pIC50", "setting": "Aminopeptidase N", "value": 6.41}]}, {"smiles": "O=C(NO)[C@@H](Cc1ccccc1)NC(=O)N1CCN(c2ncnc3[nH]ccc23)CC1", "values": [{"measurement": "pIC50", "setting": "Aminopeptidase N", "value": 6.59}, {"measurement": "inhibition", "setting": "[1]", "value": 11, "unit": "%"}]}, {"smiles": "NC1(C(=O)N[C@@H](CCO)c2ccc(Cl)cc2)CCN(c2nc[nH]c3nccc2-3)CC1", "note": "[CAPIVASERTIB]", "values": [{"measurement": "pIC50", "setting": "NCI-H1975", "value": 5.57}, {"measurement": "pIC50", "setting": "AGS", "value": 5.02}, {"measurement": "pIC50", "setting": "MCF7", "value": 5.38}, {"measurement": "Activity", "setting": "HUVEC", "value": "inactive"}]}, {"smiles": "COc1ccc(Cn2ccc3ccc(C(=O)NO)cc32)cc1", "values": [{"measurement": "Activity", "setting": "HUVEC", "value": "inactive"}]}, {"smiles": "CC(C)C[C@H](NC(=O)[C@@H](O)[C@H](N)Cc1ccccc1)C(=O)O", "note": "[UBENIMEX]", "values": [{"measurement": "pIC50", "setting": "NCI-H1975", "value": "< 3.70"}, {"measurement": "pIC50", "setting": "AGS", "value": "< 3.70"}, {"measurement": "pIC50", "setting": "MCF7", "value": "< 3.70"}, {"measurement": "Activity", "setting": "HUVEC", "value": "Active"}]}, {"smiles": "NC1(C(=O)N[C@@H](Cc2ccccc2)C(=O)NO)CCN(c2ncnc3[nH]ccc23)CC1", "values": [{"measurement": "pIC50", "setting": "Aminopeptidase N", "value": 3.80}, {"measurement": "inhibition", "setting": "[1]", "value": 2, "unit": "%"}]}, {"smiles": "NC1(C(=O)N[C@@H](C(=O)NO)c2ccccc2)CCN(c2ncnc3[nH]ccc23)CC1", "values": [{"measurement": "pIC50", "setting": "NCI-H1975", "value": 4.69}, {"measurement": "pIC50", "setting": "Aminopeptidase N", "value": 6.02}, {"measurement": "pIC50", "setting": "AGS", "value": 4.51}, {"measurement": "pIC50", "setting": "[2]", "value": 6.92}, {"measurement": "inhibition", "setting": "[1]", "value": 60, "unit": "%"}, {"measurement": "pIC50", "setting": "MCF7", "value": 4.61}, {"measurement": "Activity", "setting": "HUVEC", "value": "Active"}]}, {"smiles": "CC(C)[C@H](NC(=O)C1(N)CCN(c2ncnc3[nH]ccc23)CC1)C(=O)NO", "values": [{"measurement": "pIC50", "setting": "Aminopeptidase N", "value": 3.85}, {"measurement": "inhibition", "setting": "[1]", "value": 5, "unit": "%"}]}, {"smiles": "NC1(C(=O)N[C@H](C(=O)NO)c2ccccc2)CCN(c2ncnc3[nH]ccc23)CC1", "values": [{"measurement": "pIC50", "setting": "Aminopeptidase N", "value": 5.83}, {"measurement": "inhibition", "setting": "[1]", "value": 35, "unit": "%"}]}, {"smiles": "O=C(NC1CCN(c2ncnc3[nH]ccc23)CC1)N[C@@H](C(=O)NO)c1ccccc1", "values": [{"measurement": "pIC50", "setting": "Aminopeptidase N", "value": 5.27}]}, {"smiles": "O=C(NO)[C@H](NC(=O)N1CCN(c2ncnc3[nH]ccc23)CC1)c1ccccc1", "values": [{"measurement": "pIC50", "setting": "Aminopeptidase N", "value": 5.98}]}, {"smiles": "NC1(C(=O)N[C@H](Cc2c[nH]c3ccccc23)C(=O)NO)CCN(c2ncnc3[nH]ccc23)CC1", "values": [{"measurement": "pIC50", "setting": "Aminopeptidase N", "value": 5.38}, {"measurement": "inhibition", "setting": "[1]", "value": 3, "unit": "%"}]}, {"smiles": "CC(C)[C@@H](NC(=O)C1(N)CCN(c2ncnc3[nH]ccc23)CC1)C(=O)NO", "values": [{"measurement": "pIC50", "setting": "Aminopeptidase N", "value": 6.33}, {"measurement": "inhibition", "setting": "[1]", "value": 6, "unit": "%"}]}, {"smiles": "CC(C)C[C@H](NC(=O)C1(N)CCN(c2ncnc3[nH]ccc23)CC1)C(=O)NO", "values": [{"measurement": "pIC50", "setting": "Aminopeptidase N", "value": 4.49}, {"measurement": "inhibition", "setting": "[1]", "value": 7, "unit": "%"}]}, {"smiles": "O=C(N[C@H](Cc1ccccc1)C(=O)NO)C1CCN(c2ncnc3[nH]ccc23)CC1", "values": [{"measurement": "pIC50", "setting": "Aminopeptidase N", "value": 6.15}, {"measurement": "inhibition", "setting": "[1]", "value": 7, "unit": "%"}]}, {"smiles": "NC1(C(=O)N[C@@H](Cc2c[nH]c3ccccc23)C(=O)NO)CCN(c2ncnc3[nH]ccc23)CC1", "values": [{"measurement": "pIC50", "setting": "Aminopeptidase N", "value": 3.90}, {"measurement": "inhibition", "setting": "[1]", "value": 5, "unit": "%"}]}, {"smiles": "O=C(NC1CCN(c2ncnc3[nH]ccc23)CC1)N[C@H](Cc1ccccc1)C(=O)NO", "values": [{"measurement": "pIC50", "setting": "Aminopeptidase N", "value": 6.05}, {"measurement": "inhibition", "setting": "[1]", "value": 7, "unit": "%"}]}, {"smiles": "NC1(C(=O)N[C@H](Cc2ccccc2)C(=O)NO)CCN(c2ncnc3[nH]ccc23)CC1", "values": [{"measurement": "pIC50", "setting": "Aminopeptidase N", "value": 6.17}, {"measurement": "inhibition", "setting": "[1]", "value": 21, "unit": "%"}]}, {"smiles": "CC(C)C[C@@H](NC(=O)C1CCN(c2ncnc3[nH]ccc23)CC1)C(=O)NO", "values": [{"measurement": "Ratio IC50", "setting": "[3]", "value": 70}, {"measurement": "pIC50", "setting": "Aminopeptidase N", "value": 7.30}, {"measurement": "inhibition", "setting": "[1]", "value": 2, "unit": "%"}]}, {"smiles": "CC(C)C[C@@H](NC(=O)C1(N)CCN(c2ncnc3[nH]ccc23)CC1)C(=O)NO", "values": [{"measurement": "inhibition", "setting": "[4]", "value": "Dose-Dependent Effect"}, {"measurement": "pIC50", "setting": "NCI-H1975", "value": 4.56}, {"measurement": "inhibition", "setting": "[5]", "value": "Tde"}, {"measurement": "pIC50", "setting": "Aminopeptidase N", "value": 6.68}, {"measurement": "pIC50", "setting": "AGS", "value": 4.28}, {"measurement": "pIC50", "setting": "[2]", "value": 6.57}, {"measurement": "inhibition", "setting": "[1]", "value": 43, "unit": "%"}, {"measurement": "pIC50", "setting": "MCF7", "value": 4.49}, {"measurement": "Activity", "setting": "HUVEC", "value": "Active"}]}]}
